Columns and labels:
Assay type in all cases: ADME, organism-based
[1] = (§1) Plasma concentration in Sprague-Dawley rat at 20 mg/kg administered via oral gavage at […] by LC-MS analysis
[2] = Plasma concentration in Swiss outbred mouse at […], iv at 10 hrs by LC-MS analysis
[3] = Plasma concentration in Swiss outbred mouse at 48 mg/kg administered via oral gavage at […] by LC-MS analysis
[4] = Plasma concentration in Swiss outbred mouse at 48 mg/kg administered via oral gavage at 24 hrs by LC-MS analysis
Procedure, shortened: (§2)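 Single oral administration of 48 mg/kg to male Swiss outbred mice. Plasma concentration-time profile reported as the mean and range of n=2 mice per time point.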

[5] = Plasma concentration in Sprague-Dawley rat at 1 mg/kg, iv administered as 10 mins infusion measured at 2.67 hrs by LC-MS analysis
Procedure, shortened: (§3)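 Male Sprague Dawley rats were dosed IV (nominal 1 mg/kg; 0.9 mg/kg actual) or orally (nominal 20 mg/kg; 19 mg/kg actual). Plasma concentration–time profiles were determined, with n=2 rats per time point, and mean and range reported.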

[6] = Plasma concentration in Sprague-Dawley rat at 1 mg/kg, iv administered as 10 mins infusion measured at 1.17 hrs by LC-MS analysis; procedure, shortened: as §3
[7] = Plasma concentration in Sprague-Dawley rat at 20 mg/kg administered via oral gavage at 4 hrs by LC-MS analysis; procedure, shortened: as §3
[8] = Plasma concentration in Sprague-Dawley rat at 1 mg/kg, iv administered as 10 mins infusion measured at 10.17 hrs by LC-MS analysis; procedure, shortened: as §3
[9] = Plasma concentration in Swiss outbred mouse at 48 mg/kg administered via oral gavage at 2 hrs by LC-MS analysis; procedure, shortened: as §2
[10] = Plasma concentration in Sprague-Dawley rat at 1 mg/kg, iv administered as 10 mins infusion measured at 16.17 hrs by LC-MS analysis; procedure, shortened: as §3
[11] = Plasma concentration in Swiss outbred mouse at […], iv at 4 hrs by LC-MS analysis
[12] = Plasma concentration in Swiss outbred mouse at 48 mg/kg administered via oral gavage at 1 hr by LC-MS analysis; procedure, shortened: as §2
[13] = Plasma concentration in Swiss outbred mouse at 48 mg/kg administered via oral gavage at 4 hrs by LC-MS analysis; procedure, shortened: as §2
[14] = Plasma concentration in Swiss outbred mouse at 48 mg/kg administered via oral gavage at 7.5 hrs by LC-MS analysis; procedure, shortened: as §2
[15] = Plasma concentration in Swiss outbred mouse at 48 mg/kg administered via oral gavage at 10 hrs by LC-MS analysis; procedure, shortened: as §2
[16] = Plasma concentration in Swiss outbred mouse at […], iv at 0.033 hrs by LC-MS analysis
[17] = as §1; remark: listed apart in the source
[18] = Plasma concentration in Swiss outbred mouse at […], iv at 0.008 hrs by LC-MS analysis
[19] = (§4) Plasma concentration in Swiss outbred mouse at […], iv at […] by LC-MS analysis
[20] = Plasma concentration in Swiss outbred mouse at […], iv at 0.5 hrs by LC-MS analysis
[21] = Plasma concentration in Sprague-Dawley rat at 1 mg/kg, iv administered as 10 mins infusion measured at 0.08 hrs by LC-MS analysis; procedure, shortened: as §3
[22] = Plasma concentration in Swiss outbred mouse at […], iv at 1 hr by LC-MS analysis
[23] = Plasma concentration in Swiss outbred mouse at […], iv at 7.5 hrs by LC-MS analysis
[24] = Plasma concentration in Sprague-Dawley rat at 20 mg/kg administered via oral gavage at 5 hrs by LC-MS analysis; procedure, shortened: as §3
[25] = Plasma concentration in Swiss outbred mouse at […], iv at 2 hrs by LC-MS analysis
[26] = Plasma concentration in Swiss outbred mouse at 48 mg/kg administered via oral gavage at 0.5 hrs by LC-MS analysis; procedure, shortened: as §2
[27] = Plasma concentration in Sprague-Dawley rat at 1 mg/kg, iv administered as 10 mins infusion measured at 24.17 hrs by LC-MS analysis; procedure, shortened: as §3
[28] = Plasma concentration in Swiss outbred mouse at […], iv at 24 hrs by LC-MS analysis
[29] = Plasma concentration in Swiss outbred mouse at […], iv at 0.08 hrs by LC-MS analysis
[30] = as §4; remark: listed apart in the source
[31] = (§5) Plasma concentration in Sprague-Dawley rat at 1 mg/kg, iv administered as 10 mins infusion measured at […] by LC-MS analysis
[32] = Plasma concentration in Sprague-Dawley rat at 1 mg/kg, iv administered as 10 mins infusion measured at 5.17 hrs by LC-MS analysis; procedure, shortened: as §3
[33] = as §5; remark: listed apart in the source
[34] = Plasma concentration in Sprague-Dawley rat at 1 mg/kg, iv administered as 10 mins infusion measured at 0.5 hrs by LC-MS analysis; procedure, shortened: as §3
[35] = Plasma concentration in Sprague-Dawley rat at 20 mg/kg administered via oral gavage at 0.5 hrs by LC-MS analysis; procedure, shortened: as §3
[36] = Plasma concentration in Sprague-Dawley rat at 20 mg/kg administered via oral gavage at 1 hr by LC-MS analysis; procedure, shortened: as §3

`CN(C)CCCNc1ccc(-c2ccc(F)c(Cl)c2)o1` gave a concentration at […] [1] of 45.5 nM, a concentration at 10 h [2] of 23 nM and a concentration at […] [3] of 171 nM. The concentration at 24 h [4] was 208 nM, the concentration at 2.67 h [5] was 20 nM and the concentration at 1.17 h [6] was 29 nM. The concentration at 4 h [7] was 28 nM, the concentration at 10.17 h [8] was 29 nM and the concentration at 2 h [9] was 494 nM. For the same molecule, the concentration at 16.17 h [10] was 25 nM, the concentration at 4 h [11] was 29 nM and the concentration at 1 h [12] was 693 nM. It also gave a concentration at 4 h [13] of 132 nM, a concentration at 7.5 h [14] of 239 nM and a concentration at 10 h [15] of 192 nM. The concentration at 0.033 h [16] was 149 nM, the concentration at […] [17] was 50 nM and the concentration at 0.008 h [18] was 841 nM. The concentration at […] [19] was 310 nM, the concentration at 0.5 h [20] was 44 nM and the concentration at 0.08 h [21] was 334 nM. The concentration at 1 h [22] was 43 nM, the concentration at 7.5 h [23] was 31 nM and the concentration at 5 h [24] was 27 nM. The concentration at 2 h [25] was 26 nM, the concentration at 0.5 h [26] was 812 nM and the concentration at 24.17 h [27] was 20 nM. It also gave a concentration at 24 h [28] of 22 nM, a concentration at 0.08 h [29] of 80 nM and a concentration at […] [30] of 54 nM. It also gave a concentration at […] [31] of 71 nM, a concentration at 5.17 h [32] of 35 nM and a concentration at […] [33] of 255 nM. The concentration at 0.5 h [34] was 36 nM, the concentration at 0.5 h [35] was 65 nM and the concentration at 1 h [36] was 80 nM.

From ChEMBL document CHEMBL4002594, “Novel inhibitors of Plasmodium falciparum based on 2,5-disubstituted furans” (Eur J Med Chem, 2017)
